The test system of data set [1] is PBMC. As to the kind of experiment: Immunosuppressive effect in human PBMC cells assessed as […] in […]/ionomycin-induce IL-10 release at 20.2 uM after 18 hrs by flow cytometry analysis relative to PMA and ionomycin. In kind it is functional. The procedure, abridged:
(§1)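 PBMC prepared from donor buffy coat on Ficoll-Paque and kept in supplemented RPMI 1640. Cells (0.5 × 10⁶) given 20.2 µM compound with PMA 3.33 ng/ml and ionomycin 500 nM (final) for 18 h at 37 °C, 5% CO₂. Supernatant IL-1β, IL-6, IL-8, IL-10 and TNF-α read by flow cytometry. Expressed relative to PMA/ionomycin alone, mean ± SD of 4 samples, two donors.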
On the technique in general: A flow cytometer gives signals particle by particle.

The test system of data set [2] is PBMC. As to the kind of experiment: Cytotoxicity against human PBMC assessed as LDH release at 20.2 uM. It is filed as cell-based. Background: Release of lactate dehydrogenase indicates damage to the cell membrane.
Data set [3] relates to PBMC. Briefly: Immunosuppressive effect in human PBMC cells assessed as […] in […]/ionomycin-induce IL-6 release at 20.2 uM after 18 hrs by flow cytometry analysis relative to PMA and ionomycin. In kind it is functional. A digest of the protocol: as §1
Data set [4] deals with PBMC. Briefly: Immunomodulatory effect in human PBMC cells assessed as decrease in LPS-induced IL-10 release at 20.2 uM after 18 hrs by flow cytometry analysis relative to LPS. In kind it is functional. Also on record: scale not given: the % may be the effect or the level left. A digest of the protocol: (§2)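 Human PBMC isolated from healthy-donor buffy coats on a Ficoll-Paque gradient. Cultured in RPMI 1640 with 10% heat-inactivated FCS, 2 mM L-glutamine and 50 µM 2-mercaptoethanol. 0.5 × 10⁶ cells exposed to 20.2 µM compound plus 10 ng/ml LPS, DMSO ≤0.1%, for 18 h at 37 °C in 5% CO₂. Supernatant cytokines measured by flow cytometric bead assay. Values are % of LPS alone, mean ± SD of 4 samples, two donors.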

Data set [5] relates to PBMC. As to the kind of experiment: Immunomodulatory effect in human PBMC cells assessed as decrease in LPS-induced IL-6 release at 20.2 uM after 18 hrs by flow cytometry analysis relative to LPS. It is filed as functional. Also on record: scale not given: the % may be the effect or the level left. A digest of the protocol:
as §2

Data set [6] relates to THP-1. Briefly: Toxicity in human THP1 cells assessed TNF-alpha release at 20.2 uM after 24 hrs by sandwich ELISA. In kind it is cell-based. The note with it: thp-1, 24 h. A digest of the protocol: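 THP-1 in supplemented RPMI 1640 co-incubated 24 h with 20.2 µM compound and 1 ng/ml LPS, DMSO ≤0.2%. TNF-α release expressed as % of the LPS-only response, mean ± SD of 6 samples, Mann-Whitney U test.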
Background: An ELISA detects its analyte on a solid surface through an enzyme-linked reagent.

For data set [7], the system named is PBMC. Briefly: Immunomodulatory effect in human PBMC cells assessed as increase in LPS-induced TNFalpha release at 20.2 uM after 18 hrs by flow cytometry analysis relative to LPS. In kind it is functional. A digest of the protocol: as §2
In data set [8] the test system is PBMC. As to the kind of experiment: Immunosuppressive effect in human PBMC cells assessed as […] in […]/ionomycin-induce IL1-beta release at 20.2 uM after 18 hrs by flow cytometry analysis relative to PMA and ionomycin. In kind it is functional. A digest of the protocol: as §1
Data set [9] deals with PBMC. Briefly: Immunosuppressive effect in human PBMC cells assessed as […] in […]/ionomycin-induce IL-8a release at 20.2 uM after 18 hrs by flow cytometry analysis relative to PMA and ionomycin. In kind it is functional. A digest of the protocol:
as §1

In data set [10] the test system is THP-1. As to the kind of experiment: Cytotoxicity against human THP1 cells assessed as LDH release at 20.2 uM. It is filed as cell-based. The note with it: thp-1, 20.2 µM. A digest of the protocol: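 LDH leakage into the medium used as the cytotoxicity read-out, taken at the highest concentration tested.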
In data set [11] the test system is PBMC. Briefly: Immunomodulatory effect in human PBMC cells assessed as LPS-induced IL1-beta release at 20.2 uM after 18 hrs by flow cytometry analysis relative to LPS. In kind it is functional. The procedure, abridged: as §2
Data set [12] concerns PBMC. As to the kind of experiment: Immunomodulatory effect in human PBMC cells assessed as decrease in LPS-induced IL-8a release at 20.2 uM after 18 hrs by flow cytometry analysis relative to LPS. It is filed as functional. Also on record: scale not given: the % may be the effect or the level left. A digest of the protocol:
as §2

For data set [13], the system named is PBMC. Briefly: Immunosuppressive effect in human PBMC cells assessed as […] in […]/ionomycin-induce TNFalpha release at 20.2 uM after 18 hrs by flow cytometry analysis relative to PMA and ionomycin. In kind it is functional. The procedure, abridged:
as §1

For data set [14], the system named is THP-1. Briefly: Immunomodulatory effect in human THP1 cells assessed as increase in LPS-induced TNF-alpha release at 20.2 uM after 24 hrs by sandwich ELISA relative to LPS. It is filed as functional. A digest of the protocol:
(§3)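 THP-1 cells at 10⁶ cells/ml in RPMI 1640 with 10% heat-inactivated FCS. Co-incubated 24 h with compound (0.2–200 µM) plus E. coli 0127:B8 LPS 1 ng/ml, DMSO vehicle ≤0.2% final. TNF-α in supernatant expressed as % of LPS-induced release, mean ± SD of 6 samples.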

Data set [15] relates to PBMC. Briefly: Immunomodulatory effect in human PBMC cells assessed as increase in LPS-induced TNF-alpha release at 20.2 uM after 24 hrs by sandwich ELISA. It is filed as functional, cell-based.
In data set [16] the test system is THP-1. Briefly: Immunomodulatory effect in human THP1 cells assessed as increase in LPS-induced TNF-alpha release at 2 uM after 24 hrs by sandwich ELISA relative to LPS. It is filed as functional. A digest of the protocol:
as §3

The subject of data set [17] is THP-1. Briefly: Toxicity in human THP1 cells assessed TNF-alpha release at 20.2 uM after 3 to 24 hrs by sandwich ELISA. It is filed as cell-based. The settings on record: thp-1, 20.2 µM. The procedure, abridged:
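Time course in THP-1 cells, with release sampled at 3, 8 and 24 h. Cells co-incubated with test agent and 1 ng/ml LPS. Co-incubation was compared with preincubation.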

Data set [18] concerns THP-1. As to the kind of experiment: Immunomodulatory effect in human THP1 cells assessed as increase in LPS-induced TNF-alpha release after 24 hrs by sandwich ELISA relative to LPS. In kind it is functional, cell-based. A digest of the protocol: as §3
Data set [19] has as its system THP-1. Briefly: Immunomodulatory effect in human THP1 cells assessed as increase in LPS-induced TNF-alpha release at 200 uM after 24 hrs by sandwich ELISA relative to LPS. In kind it is functional. The procedure, abridged:
as §3

Data set [20] concerns THP-1. As to the kind of experiment: Immunomodulatory effect in human THP1 cells assessed as increase in LPS-induced TNF-alpha release at 0.2 uM after 24 hrs by sandwich ELISA relative to LPS. It is filed as functional. The procedure, abridged: as §3

Active and inactive are the calls of the source. The calls are words filed in the database; no cut-off is given here.

On to `C[C@H](NC(=O)CNC(=O)c1cc2ccccc2[nH]1)C(=O)N[C@H](CCC(=O)O)C(=O)O`, for which the Activity was 75.8% in data set [1]; “Non-toxic” in data set [2]; 42.5% in data set [3]; 68.5% in [4]; 76.8% in data set [5]; “Non-toxic” in data set [6]. For the same compound, the Activity is reported as 103.5% in data set [7]; 96.5% in [8]; 90% in data set [9]; “Non-toxic” in data set [10]; 78% in data set [11]; 95.5% in data set [12]. In addition, the Activity in data set [13] was 63.5%; in data set [14], 118.5%.
In the case of `CC(=O)N[C@H]1C(O)O[C@H](CO)[C@@H](O)[C@@H]1O[C@H](C)C(=O)N[C@@H](C)C(=O)N[C@H](CCC(=O)O)C(N)=O` (stereo partly drawn) [MURAMYL DIPEPTIDE], the result in data set [15] was Active. The Activity result in data set [2] was “Non-toxic”; in data set [16], 171.8%; in [17], “Non-toxic”; in data set [6], “Non-toxic”; in data set [10], “Non-toxic”; in data set [18] it was “Dose-dependent effect”. The Activity in data set [19] worked out at 306.8%; in [14] it was 187.4%; in [20] it was 108%.
Turning to `C[C@H](NC(=O)CNC(=O)c1cc2ccccc2[nH]1)C(=O)N[C@H](CCC(=O)O)C(N)=O`, the Activity in data set [1] is recorded as 102%; in data set [2] it was “Non-toxic”; in data set [3], 76%; in data set [4], 71.5%; in [5], 74%; in data set [6], “Non-toxic”. In addition, the Activity is on record as 101% in [7]; 91.5% in data set [8]; 98.5% in data set [9]; “Non-toxic” in [10]; 90.5% in [11]; 98.5% in data set [12]. In addition, the values for the Activity in [13] and in data set [14] were 93.5% and 126.2%, respectively.
